Shown are actives, neighbours in structure and some others; about 2.2% of the full set was active somewhere.
Runt-SMMHC FRET – Runt domain-CBFb-SMMHC interaction inhibition | AID 1434 | Cerulean-Runt/Venus-CBFb-SMMHC FRET ratio 530/480, 1 h | inhibition, % at 20 µM | 220,000 tested, 0.74% active | Q01196+Q13951;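 active = mean inhibition across duplicate retests at 20 µM reaching about 50%, limit read from the data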;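 note: inhibitors lower the FRET ratio by blocking Runt binding to CBFb-SMMHC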
Target sequence (Q01196 whole entry, looked up, the tested form may be a part): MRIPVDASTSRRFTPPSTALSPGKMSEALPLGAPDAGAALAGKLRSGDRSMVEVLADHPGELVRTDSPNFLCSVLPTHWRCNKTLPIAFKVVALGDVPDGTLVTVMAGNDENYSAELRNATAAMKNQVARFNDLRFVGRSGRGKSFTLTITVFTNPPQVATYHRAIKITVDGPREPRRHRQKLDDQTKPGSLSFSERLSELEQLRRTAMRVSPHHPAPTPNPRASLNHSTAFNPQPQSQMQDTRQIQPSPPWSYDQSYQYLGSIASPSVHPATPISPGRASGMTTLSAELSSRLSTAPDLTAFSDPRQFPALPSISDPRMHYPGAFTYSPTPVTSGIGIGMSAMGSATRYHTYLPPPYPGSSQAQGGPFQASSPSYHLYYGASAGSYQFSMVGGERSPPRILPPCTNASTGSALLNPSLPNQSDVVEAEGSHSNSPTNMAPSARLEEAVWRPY
Target sequence (Q13951 whole entry, looked up, the tested form may be a part): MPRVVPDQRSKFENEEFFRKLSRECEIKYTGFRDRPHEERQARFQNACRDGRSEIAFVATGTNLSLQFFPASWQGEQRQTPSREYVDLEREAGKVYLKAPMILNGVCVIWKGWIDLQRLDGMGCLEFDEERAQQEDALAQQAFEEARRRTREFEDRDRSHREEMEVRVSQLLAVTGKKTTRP
Runt-CBFb FRET – blocks binding of human RUNX1 Runt domain to CBFb | Q01196+Q13951 | Cerulean-Runt/Venus-CBFb FRET ratio 530/480, 1 h | inhibition, % at 20 µM | 220,000 tested, 0.46% active | AID 1496;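 active = inhibition over about 50% at 20 µM in the single-dose screen, limit read from the data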
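Reagent – Venus-CBFb binding partner, 100 nM · Assay system – Cerulean-tagged RUNX1 Runt domain (FRET donor) fusion protein · Input – 100 nM per protein · Incubation – two 1 h room-temperature incubations shielded from light · Measured by – FRET fluorescence · Medium – Tris buffer pH 7.5 with salts and BSA · Benchmarks – unlabeled CBFb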
14-3-3 Bad inh – disrupts binding of bovine 14-3-3 zeta to phospho-Bad peptide; inhibition, % at 21.7 µM; AID 781; P63103; TR-FRET 14-3-3zeta/Dy647-pBad peptide displacement, 1 h; 220,000 tested, 0.71% active;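 active = inhibition above about 70%, limit read from the data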
Tb hexokinase – T. brucei hexokinase 1 inhibition; recombinant TbHK1, G6PDH-coupled NADH A340; inhibition, % at 10 µM; 220,000 tested, 0.11% active;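 active = inhibition of 50% or more in the single-dose primary screen; inactive = inhibition below 50%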
RanGTP-Imp inh – disruptors of Ran-importin-beta complex formation – biochemical, FRET, CFP-Ran, YFP-importin-beta, homogeneous, primary screen; cell-free CFP-Ran/YFP-importin-beta FRET ratio; inhibition, % (no concentration beside the values); 300,000 tested, 1.1% active; AID 2216;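 active = more than half of the replicate wells show a fall in the fluorescence ratio signal beyond about 16%, limit read from the data, passing the limit was not always enough; inconclusive = exactly half of the replicate wells pass the set limit; inactive = fewer than half of replicates pass the limit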
Hck Nef HTS – human Hck-Nef kinase inhibition. P08631. Recombinant Hck-YEEI plus Nef, Z-Lyte FRET kinase assay. inhibition, % at 20 µM. AID 463187. 220,000 tested, 0.68% active;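 active = Hck-Nef kinase inhibition above about 50%, limit read from the data; inactive = inhibition below that limit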
Hits are given with their value; – = inactive; ? = inconclusive; · = no result given; [ ] = another dose, or the depositor's remark.

SMILES | Runt-SMMHC FRET | Runt-CBFb FRET | 14-3-3 Bad inh | Tb hexokinase | RanGTP-Imp inh | Hck Nef HTS
O=C1C2C3C=CC(C3)C2C(=O)N1CCN1CCN(Cc2ccc([N+](=O)[O-])cc2)CC1 (stereo not given) | – | – | – | – | – | –
Nc1nc(N)c(N=Nc2ccc(SCC(=O)O)cc2)c(=O)[nH]1 | – | – | – | – | 44.0 | –
COc1ccc(C#Cc2ccc3c(=O)c4ccccc4n(C)c3c2)cc1 | · | · | · | · | 88 | ·
CC1CCCC(NC(=O)C2N(CCCN3CCCC3)C(=O)C3C(C(=O)Nc4cccc(Cl)c4)C4C=CC32O4)C1C (stereo not given) | · | · | · | · | – | ·
COc1ccc(NC(=O)CN2C(=O)COc3ccc(S(=O)(=O)N4CCCCC4)cc32)c(OC)c1 | · | · | · | · | – | ·
CC(=O)N1CCC2(CC1)CC(=O)c1cc(OCC(=O)N3CCOCC3)ccc1O2 | – | – | – | – | ? | –
Cc1cccn2c(=O)c(/C=C(\C#N)C(=O)NCc3ccco3)c(N3CCCC(C)C3)nc12 (stereo not given) | · | 98 | – | – | – | –
O=C(c1ccc2nccnc2c1)N1CCCC(N2CCN(c3ccc(F)cc3)CC2)C1 (stereo not given) | · | · | · | · | – | ·
Cc1cc(C)cc(N(CC(=O)NC2CCCC2)C(=O)CCC(=O)Nc2cc(C)ccn2)c1 | · | · | · | · | – | ·
CCOc1ccccc1OCCCC(=O)Nc1nc2ccccc2[nH]1 | – | – | – | – | – | –
Cc1cccn2c(=O)c3cc(C(=O)NC4CCCC4)c(=N)n(CCCN4CCOCC4)c3nc12 | · | · | · | · | 175 | ·
COc1ccc(-c2cc3ccc(O)cc3oc2=O)cc1OC | · | · | · | · | 106 | ·
CCN(CC)c1ccc(C=C2C(=O)OC3(CCCCC3)OC2=O)cc1 | – | – | – | – | ? | –
CN1CCN(C2=C(Cl)C(=O)N(C3CCCCC3)C2=O)CC1 | – | – | – | – | – | –
Cc1ccc(C(=O)Nc2cccc(C(F)(F)F)c2)cc1Nc1cncnc1 | · | · | · | · | – | ·
CCOC(=O)/C(C#N)=C/c1c(N2CCN(c3ccccc3)CC2)nc2c(C)cccn2c1=O | · | · | · | · | – | ·
N=C1C=CC=C2C1=NC1(CCCCC1)N2O | – | – | – | – | – | –
O=C(CSc1nnc(SCc2ccc(Cl)cc2)s1)N/N=C/c1c[nH]c2ccccc12 | – | – | 90[fluorescence artefact?] | – | – | –
CCOC(=O)c1cc2c(=O)n3ccccc3nc2n(Cc2ccco2)c1=NC(=O)c1ccc(OC)cc1 | 86 | 89 | – | – | – | –
N/C(=N\O)C1COc2ccccc2O1 (stereo not given) | – | – | 84 | – | ? | –
O=c1c2c(nc3nc(NCc4cccc(Cl)c4)[nH]n13)CCC2 | – | – | 72.2 | – | – | –
O=C(Nc1ccc(Cl)c(C(F)(F)F)c1)[C@@H]1CC=C[C@@H]2CCN(C3CC3)C(=O)[C@@H]21 | · | · | · | · | – | ·
CSCCC(NC(C)=O)C(=O)Oc1ccc2c3c(c(=O)oc2c1)CCCC3 (stereo not given) | 82 | – | – | – | · | –
CCOC(=O)C1CCN(S(=O)(=O)c2ccc(OC)c(Cl)c2)CC1 | – | – | – | – | – | –
CCCCCCc1cc2cc(-c3nnc(-c4ccccc4O)o3)c(=O)oc2cc1O | – | – | · | – | 159 | –
SMILES | Runt-SMMHC FRET | Runt-CBFb FRET | 14-3-3 Bad inh | Tb hexokinase | RanGTP-Imp inh | Hck Nef HTS
Cn1c2ccccc2c2cnn(CC(=O)Nc3ccccc3Br)c(=O)c21 | – | – | 74 | – | – | –
Nc1ccc(C#Cc2ccc3sc4ccccc4c(=O)c3c2)cc1 | · | · | · | · | – | ·
Nc1nc(-c2ccccc2)cs1 | – | – | – | – | – | –
CSc1nc(=S)c2[nH]c(=S)[nH]c2[nH]1 | 51 | – | – | – | – | –
CCOC(=O)c1cc2c(=O)n3ccccc3nc2n(Cc2ccco2)c1=NC(=O)c1ccccc1OC | 86 | 89 | – | – | 62 | –
Cc1ccc(/C(N)=N/OC(=O)N2CCOCC2)cc1 | – | 74 | – | – | – | –
CC1CCN(C(=O)C2CCN(S(=O)(=O)c3cccc4nonc34)CC2)CC1 | – | – | – | – | – | –
O=C(Nc1ccccc1)c1ccc2ccccc2n1 | – | – | 79.7 | – | – | –
O=c1[nH]c(Nc2ccc(F)cc2)cc2ccccc12 | – | – | – | – | 54 | –
CCC(C(=O)Nc1cc(Cl)ccc1OC)c1ccccc1 (stereo not given) | – | – | – | – | – | –
CS(=O)(=O)N1Cc2ccccc2CC1C(=O)O (stereo not given) | – | – | – | – | · | –
COc1ccccc1-n1cnc2cc(NCc3ccccc3O)ccc21 | – | – | – | – | 42 | –
CC(/C=N/NC(=O)c1cc(-c2cccn2C)n[nH]1)=C\c1ccccc1 | – | – | 95 | – | – | –
O=C(O)/C=C/C(=O)Nc1ccc(C2(c3ccc(NC(=O)/C=C/C(=O)O)cc3)c3ccccc3-c3ccccc32)cc1 | · | · | · | · | – | ·
Cc1ccc2[nH]c3c(c2c1)CCN(C)C3 | · | · | · | · | – | ·
CC(C)(C)c1cc(C(=O)NCC(=O)OCC(=O)c2cccc([N+](=O)[O-])c2)cc(C(C)(C)C)c1 | – | – | – | – | 32.3 | –
Cc1cccn2c(=O)c(/C=C(\C#N)C(=O)NCc3ccco3)c(N3CCCCC3)nc12 | 60 | 65 | – | – | – | –
CC(C)Cc1nnc(NC(=O)Cc2cccs2)s1 | – | – | – | – | 26 | –
COc1ccc(/C=C/C(O)=C(\C#N)c2nnc(N3CCOCC3)n2-c2ccccc2)cc1OC | – | – | – | – | – | –
COc1ccc(NC(=S)NNC(=S)Nc2cccc(C(F)(F)F)c2)cc1 | – | – | – | – | – | –
CCOC(=O)C1CCCN(C(=S)Nc2cc(C)cc(C)c2)C1 (stereo not given) | – | – | – | – | – | –
COc1ccc(C2c3ccc(O)cc3Oc3ncn(Cc4ccccc4)c(=N)c32)cc1OC (stereo not given) | – | – | – | – | – | –
O=C(COc1ccc(S(=O)(=O)N2CCOCC2)cc1)Nc1ccccc1C(F)(F)F | – | – | – | – | 27 | –
Cn1cc(C(=O)c2cccc(Cl)c2)cc1/C=N\O | – | – | – | – | – | –
CCC1(C(=O)OC)CCc2c(cc(OC)c3ccccc23)C1=O (stereo not given) | – | – | – | – | – | –
N#Cc1ccc(CSc2nnc(NC(=O)c3ccc(=O)[nH]c3)s2)cc1 | – | – | – | – | ? | –
CCCn1cnc2cc(NCc3cccc(OC)c3)ccc21 | – | – | – | – | 24 | –
CCCCCCNC(=O)C(C#N)c1nc2ccccc2nc1N1CCCC1 (stereo not given) | – | – | – | – | 24 | –
COc1cccc(C(=O)NNC2OC(CO)C(O)C2O)c1 (stereo not given) | – | – | – | – | – | –
CCc1cc2c(=O)c(-c3nc4ccccc4[nH]3)coc2c(CN2CCCCC2)c1O | – | – | – | – | – | –

Source: PubChem BioAssay
